Assay results from ChEMBL document CHEMBL1121565, “Antiarrhythmic activity of amitriptyline analogues in conscious dogs after myocardial infarction: cyproheptadinium methiodide” (1980).

Legend:
[1] = tested on: Canis familiaris; assay: Evaluated for the antiarrhythmic activity in conscious dogs after myocardial infarction by observing 50% reduction in ectopic rate..; type: functional, Canis lupus familiaris, Heart
Method in brief: (§1)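 After 30-45 min of adjustment with lead II ECG recording (about 80-85% ectopic complexes), drug was given iv through a foreleg vein in 0.5 mL increments at 2-min intervals. Dosing stopped at sinus rhythm or 3.0 mg/kg total.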

[2] = tested on: Canis familiaris; assay: Evaluated for the antiarrhythmic activity in conscious dogs after myocardial infarction by observing for conversion to sinus rhythm.; type: functional, Canis lupus familiaris, Heart; method in brief: as §1
[3] = tested on: Canis familiaris; assay: Compound was tested for its activity against altering of mean arterial blood pressure when administered with a dose of 25 ug/Kg; Could not significantly alter; type: functional, organism-based; details: Canis lupus familiaris; Artery
Method in brief: (§2)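 Anesthetized dogs with no cardiac insult were allowed about 30 min to stabilize after surgery, then given 25 µg/kg iv, followed by 50 µg/kg 30 min later. Arterial pressure, lead II ECG from limb needle electrodes, ECG-derived heart rate and left ventricular dp/dt at 50 mmHg developed pressure were recorded at 100 mm/s. Values before and 5 min after dosing were compared by Student's t test, p < 0.05.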

[4] = tested on: Canis familiaris; assay: Heart beat rate was measured in dogs after 5 min of administration of 25 ug/Kg dose of the compound; type: functional, Canis lupus familiaris; method in brief: as §2
[5] = tested on: Canis familiaris; assay: Heart beat rate was measured in dogs after subsequent administration of 50 micorg/Kg 30 min after administration of 25 ug/Kg dose of the compound; type: functional, Canis lupus familiaris; method in brief: as §2
[6] = species on record: Canis familiaris; assay: Heart beat rate was measured in dogs prior to the treatment with compound; type: functional, Canis lupus familiaris; method in brief: as §2
[7] = tested on: Canis familiaris; assay: Myocardial contractility was measured in dogs after 5 min of administration of 25 ug/Kg dose of the compound; type: functional, Canis lupus familiaris, Myocardium; method in brief: as §2
[8] = species on record: Canis familiaris; assay: Myocardial contractility was measured in dogs prior to the treatment with compound; type: functional, Canis lupus familiaris, Myocardium; method in brief: as §2

SMILES | Dose [1] | Dose [2] | Activity [3] | Heart beat [4] | Heart beat [5] | Heart beat [6] | Activity [7] | Activity [8]
CN1CCC(=C2c3ccccc3C=Cc3ccccc32)CC1 [CYPROHEPTADINE] | 0.69 µM/kg | 1.04 µM/kg | – | – | – | – | – | –
CN(C)CCC=C1c2ccccc2C=Cc2ccccc21 [CYCLOBENZAPRINE] | 3.99 µM/kg | 6.17 µM/kg | – | – | – | – | – | –
C[N+]1(C)CCC(=C2c3ccccc3C=Cc3ccccc32)CC1.[I-] | 0.03 µM/kg | 0.042 µM/kg | Could not significantly alter | 174 beats min-1 | 196 beats min-1 | 148 beats min-1 | 3250 mmHg s-1 | 2333 mmHg s-1
CCN(CC)CC(=O)Nc1c(C)cccc1C.Cl | 5.54 µM/kg | 9.97 µM/kg | – | – | – | – | – | –
CN(C)CCC=C1c2ccccc2CCc2ccccc21 [AMITRIPTYLINE] | 3.97 µM/kg | 4.69 µM/kg | – | – | – | – | – | –
